One assay has as its system rat MAO enzyme. Particulars: cited from earlier work.
For assay [1], the target named is T1, hMAO-A (Homo sapiens, UniProt P21397).
T1 sequence (P21397 1-527): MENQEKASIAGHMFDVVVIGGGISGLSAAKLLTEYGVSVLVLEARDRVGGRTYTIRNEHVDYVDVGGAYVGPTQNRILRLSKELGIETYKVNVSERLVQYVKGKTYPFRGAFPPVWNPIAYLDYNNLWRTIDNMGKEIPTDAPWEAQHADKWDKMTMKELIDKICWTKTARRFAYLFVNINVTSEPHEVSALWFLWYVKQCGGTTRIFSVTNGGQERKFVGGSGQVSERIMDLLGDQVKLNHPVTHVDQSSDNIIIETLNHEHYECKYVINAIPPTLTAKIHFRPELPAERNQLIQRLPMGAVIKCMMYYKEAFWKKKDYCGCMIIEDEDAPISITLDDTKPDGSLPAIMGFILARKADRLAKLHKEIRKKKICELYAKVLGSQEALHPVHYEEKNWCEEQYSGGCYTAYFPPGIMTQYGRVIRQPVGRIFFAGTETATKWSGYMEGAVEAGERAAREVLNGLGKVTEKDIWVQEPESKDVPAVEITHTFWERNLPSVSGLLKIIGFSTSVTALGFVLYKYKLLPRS
The assay is described as follows: biochemical. Particulars: Table 2; for IC50: IC50 (μM) hMAO-A (n = 3), log dose inhibition curve, mean ± SD of triplicate; for SI (selective index): ratio of hMAO-B IC50/hMAO-A IC50.

The target in assay [2] is T2, hMAO-B (Homo sapiens, UniProt P27338).
T2 sequence (P27338 1-520): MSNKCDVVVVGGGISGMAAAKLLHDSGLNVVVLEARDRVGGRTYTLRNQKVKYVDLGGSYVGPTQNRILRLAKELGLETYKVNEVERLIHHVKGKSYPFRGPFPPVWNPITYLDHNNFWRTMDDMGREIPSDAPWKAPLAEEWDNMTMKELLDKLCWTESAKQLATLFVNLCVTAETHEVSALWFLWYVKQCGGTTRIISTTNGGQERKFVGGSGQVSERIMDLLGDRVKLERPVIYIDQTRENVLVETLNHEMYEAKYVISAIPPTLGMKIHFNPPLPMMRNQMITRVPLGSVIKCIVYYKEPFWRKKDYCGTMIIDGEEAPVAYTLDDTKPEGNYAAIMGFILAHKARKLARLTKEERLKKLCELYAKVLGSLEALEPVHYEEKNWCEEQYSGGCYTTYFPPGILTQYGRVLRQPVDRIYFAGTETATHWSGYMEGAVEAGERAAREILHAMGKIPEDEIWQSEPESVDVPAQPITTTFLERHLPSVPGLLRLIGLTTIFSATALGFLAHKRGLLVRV
The assay can be described thus: In vitro human MAO inhibitory assay. It is filed as biochemical.

Assay [3] concerns the target T1, hMAO-A. The assay is described as follows: Enzyme kinetics of hMAO-A inhibition. In kind it is biochemical. The following applies: for inhibition type: hMAO-A, determined by Lineweaver–Burk plot. The procedure, abridged: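 hMAO-A activity was measured with the chemiluminescent MAO-Glo kit assay. Reactions ran at three MAO substrate concentrations (320, 160 and 80 μM), with or without test compound. Michaelis–Menten and Lineweaver–Burk plots gave Km, Vmax and inhibition mode. Ki came from secondary plots: Kic for inhibitor binding free enzyme, Kiu for binding the enzyme–substrate complex.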

The next assay deals with mouse liver MAO enzyme. The following applies: cited from earlier work.
The target in assay [4] is T1, hMAO-A. The following applies: data reproduced from recent publication ref 32; cited from earlier work.
The target of assay [5] is T2, hMAO-B. The assay is described as follows: Enzyme kinetics of hMAO-B inhibition. In kind it is biochemical. In short, it runs like this: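 For hMAO-B, chemiluminescent MAO-Glo kit reactions were set up at three MAO substrate levels (32, 16 and 8 μM), with or without test compound. Inhibition mode, Km and Vmax were read from Michaelis–Menten and Lineweaver–Burk plots. Secondary plots gave Ki: Kic for inhibitor binding free enzyme, Kiu for binding the enzyme–substrate complex.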

Here are results for 11 molecules from article PMC6777294 (ACS Omega, 2019).

Read-outs that look alike come from different tables or passages of the source.

In the case of `O=C(O)c1cc(O)c2c(c1)C(=O)c1cccc(O)c1C2=O` [rhein], the “activity against rat MAO enzyme” value in the assay on rat MAO enzyme is “inactive”.

On to `COc1cc(O)c2c(c1)C(=O)c1cc(C)cc(O)c1C2=O` [Compound 2, physcion], for which the IC50 at hMAO-A [1] and against hMAO-B [2] was greater than 400 µM each time. In addition, the “activity against rat MAO enzyme” value in the assay on rat MAO enzyme is “inactive”.

As for `O=C1c2cccc(O)c2C(=O)c2c(O)cc(CO)cc21` [Compound 9, aloe-emodin], it took 2.47 ± 0.14 µM to reach half-maximal inhibition at hMAO-A [1] (IC50). Also, the “activity against rat MAO enzyme” value in the assay on rat MAO enzyme is “inactive”. Also, at hMAO-A [3], the Ki is 0.5 µM and the inhibition type entry was “competitive”. At hMAO-B [2], this molecule returned an IC50 greater than 400 µM.

As for `Cc1cc(O)c2c(c1)C(=O)c1cc(O)cc(O)c1C2=O` [Compound 10, emodin], the IC50 at mouse liver MAO enzyme is 37 µM; against hMAO-A [1], 23.3 ± 1.46 µM; against hMAO-B [2], 54.7 ± 0.74 µM. Also, the “activity against rat MAO enzyme” value with rat MAO enzyme was “inactive”.

As for `O=C1c2cccc(O)c2C(=O)c2c(O)cccc21` [1,8-dihydroxyanthraquinone], the “activity against rat MAO enzyme” value in the assay on rat MAO enzyme was “inactive”.

`COc1cc(O)c2c(O)c3c(=O)cc(C)oc3cc2c1` [Compound 13, rubrofusarin]: the “SI (selective index)” value at hMAO-A [1] amounted to 15.49. Also, at hMAO-A [4], the “Kiu (binding constant of inhibitor with enzyme–substrate complex)” value is listed as 4.22 and the inhibition type entry is on record as “mixed-type”. The IC50 at hMAO-B [2] came to 91.4 ± 1.31 µM.

With `COc1cc(O)cc2c1C(=O)c1c(O)cc(C)cc1C2=O` [Compound 12, questin], the IC50 worked out at 0.17 ± 0.01 µM against hMAO-A [1] and 10.6 ± 0.28 µM against hMAO-B [2]. Besides, the Ki is 0.13 µM at hMAO-A [3] and 4.14 µM at hMAO-B [5]. The inhibition type result on hMAO-A [3] is reported as “competitive”; against hMAO-B [5] (hMAO-B, determined by Lineweaver–Burk plot), “competitive”.

For `Cc1cc(O)c2c(c1)C(=O)c1cccc(O)c1C2=O` [Compound 1, chrysophanol], the IC50 on hMAO-A [1] and at hMAO-B [2] was greater than 400 µM each time. The “activity against rat MAO enzyme” value in the assay with rat MAO enzyme was “inactive”.

`COc1c(O)c(C)cc2c1C(=O)c1c(O)cccc1C2=O` [Compound 4, obtusifolin]: the IC50 against hMAO-A [1] was 31.8 ± 0.6 µM; against hMAO-B [2], greater than 400 µM.

On to `COc1c(O)cc2c(c1O)C(=O)c1c(cc(C)c(O)c1OC)C2=O` [Compound 5, aurantio-obtusin], for which, at hMAO-A [1], the IC50 came to 27.2 ± 0.85 µM and the “SI (selective index)” value was 6.40. The IC50 against hMAO-B [2] was 174 ± 1.86 µM.

Regarding `COc1cc2c(c(OC)c1OC)C(=O)c1c(cc(C)c(O)c1OC)C2=O` [Compound 6, chryso-obtusin], the IC50 against hMAO-A [1] is 328 ± 10.2 µM; against hMAO-B [2], greater than 400 µM.
